# Results from ChEMBL document CHEMBL4513216, “Probing the Open Global Health Chemical Diversity Library for Multistage-Active Starting Points for Next-Generation Antimalarials” (ACS Infect Dis, 2020).
# Assay: Toxicity liver stage against HepG2, at 10uM
# Assay type: cell-based
# Parameters: test concentration 10 uM, cell line HepG2-A16-CD81EGFP
# Details: human, HepG2-A16-CD81EGFP cells; read-out: INHIBITION
# Method in brief: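 Uninfected HepG2-A16-CD81EGFP cells, 3 × 10^3 per well, 1536-well, plated on prespotted compound at 10 μM final, parasite-free screening media added to match infected plates; puromycin 10 μM positive, DMSO 0.5% negative; run in parallel with 48 h PbLuc assay at 37 °C, 5% CO2; viability by CellTiter-Glo luminescence, normalized to controls.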
row,SMILES,cytotoxicity at 10 µM
1,Cc1ccc(SCC2CNc3nc4ccccc4c(=O)n32)c(C)c1 (centres undefined),6.76%
2,CC(C)NC(=O)NC[C@H]1OC[C@@H](NCc2ccc(S(C)(=O)=O)cc2)[C@@H]1O,6.7%
3,CN1CCC(N2CCOC[C@H]2c2nc(C(C)(C)C)c[nH]2)CC1,2.73%
4,Cc1ccc(CN2C[C@H](O)C[C@H]2c2nc(-c3ccc(F)cc3)no2)cc1,-0.456%
5,CC(C)N[C@@H]1CO[C@H](CNC(=O)Nc2ccccc2)[C@H]1O,1.53%
6,Cc1ccc2nc(CSCC(=O)Nc3nnc(C(C)C)s3)cc(=O)n2c1,-4.44%
7,Nc1c(N2CCOCC2)ncnc1N1CCOCC1,-1.31%
8,COc1cccc2ccn(CC(=O)NCC(C)C)c12,-36.5%
9,Cc1ccc(S(=O)(=O)N2CCC(Oc3cccnn3)CC2)c(C)c1,3.47%
10,CCOCC1CN(CCc2ccccc2)Cc2c1cnn2C (centres undefined),-120%
11,CN(C)CC(=O)N1CCC2(CC1)COc1ccccc1S(=O)(=O)N(C)C2,0.0039%
12,COCC1CN(C(=O)CS(C)(=O)=O)Cc2ncn(CC3CC3)c21 (centres undefined),5.29%
13,CC/N=c1\nc(NCC)nc2n1C(O)(Nc1ccc(C)cc1C)CS2 (centres undefined),-1.95%
14,Cn1nnc(NCc2ccc(-c3ccc(Cl)cc3)o2)n1,-7.15%
15,Cc1nn(C)c(C)c1CNC(=O)CCn1ncc2c(Cl)cccc21,8.38%
16,CC(C)=CCCC1(C)C=Cc2c(cc(C)n(CCC(=O)O)c2=O)O1 (centres undefined),3.46%
17,Cc1cc(-c2cc(N)c(=O)n(CC(=O)NCC3CCCCC3)n2)c(C)o1,-21.1%
18,C[C@]1(O)CN(Cc2ncccc2F)CC[C@@H]1Oc1cccc(F)c1,-2.11%
19,O=C(CCn1cncn1)NC1CCS(=O)(=O)C1 (centres undefined),-45.4%
20,Cc1ccc(C)c(CC(=O)NC2CCC(N3C(=O)CCC3=O)CC2)c1 (centres undefined),-1.32%
21,Cc1nc(C)c(C(C)NCc2c(C)nn(CC(C)C)c2N(C)C)s1 (centres undefined),-2.49%
22,Cc1nccn1-c1ccc(C(C)NCc2ncc[nH]2)cc1 (centres undefined),1.91%

row,SMILES,cytotoxicity at 10 µM
1,Cc1cc(C)c(S(=O)(=O)Nc2cccc3c2OCCO3)cc1C(=O)O,5.87%
2,Cc1nc2cc(=O)[nH]n2c(C)c1CC(=O)Nc1cnn(C(C)(C)C)c1,15%
3,CCN(CC)CC(=O)Nc1ccc(-n2ccc(C(N)=O)n2)cc1,-6.9%
4,Cc1ccc(O)c(C(=O)N2CCCC2CC(=O)c2cnn(C)c2)c1 (centres undefined),-3.81%
5,Cc1cc2n(n1)CC(CNC1CCN(Cc3ccccn3)CC1)CN2 (centres undefined),3.67%
6,CC(C)c1noc(CCCC(=O)NC(C)c2nnc3n2CCC3)n1 (centres undefined),9.96%
7,Cc1nc(C)n(CC2CCCN2Cc2nnc(-c3ccco3)o2)n1 (centres undefined),11.4%
8,Cc1[nH]ncc1C(=O)N1CCOC(c2cccs2)C1 (centres undefined),8.8%
9,c1coc(-c2noc(CN3CCc4c(ncn4C4CC4)C3)n2)c1,-8.12%
10,CC1CN(C(=O)c2cc(=O)[nH]c3ccc(F)cc23)CCO1 (centres undefined),19.3%
11,COc1ccc(NC(=O)C2CCCO2)cc1OCc1cccnc1 (centres undefined),-23.6%
12,Cc1cccc(CNCC2COC3(CCCC3)O2)c1C (centres undefined),-150%
13,N#Cc1cccc(S(=O)(=O)Nc2c(F)cccc2N2CCCC2)c1,2.62%
14,CCN(C(=O)NCc1ccccc1OC(F)F)C(C)c1cccnc1 (centres undefined),-2.28%
15,Cc1n[nH]c(SCC(=O)NC(c2ccncc2)C(C)C)n1 (centres undefined),16.4%
16,O=C(NCc1ccccc1F)Nc1ccn(CCN2CCOCC2)n1,-7.85%
17,CC(NC(=O)CCC(C)(C)C)C(=O)Nc1ccc(-n2cncn2)cc1 (centres undefined),-3.46%
18,Cc1ccc(SC2CCCC2)c(C(=O)NCCc2n[nH]c(=O)[nH]2)c1,-45.3%
19,Cn1c(CCN2CCN(CCc3ccccc3)CC2)nc2ccccc21,-43.7%
20,FC(F)(F)c1n[nH]c2c1CN(CCc1ccccn1)CC2,3.76%
21,Cc1ccc2oc(CNC(C)c3nnc4n3CCCC4)cc2c1 (centres undefined),-17.9%
22,CCN(CC)C1CCN(C(=O)NCc2c(C)noc2C)CC1,-3.71%

row,SMILES,cytotoxicity at 10 µM
1,CC(C)CN1CCC(NC(=O)c2ccc(F)cc2I)CC1,-33.9%
2,CN(C)C(=O)N1CCn2cc(CNC(=O)CC3CC3)nc2C1,-80.2%
3,Cc1cccc(C(=O)N2CCn3cc(CN4CCCCC4)nc3C2)n1,-79%
4,c1cc(-c2n[nH]cc2-c2ccnc(N3CCCCCC3)n2)ccn1,-0.252%
5,CC(C)N1CCCC2(CCN(C(=O)COCC(F)(F)C(F)F)C2)C1=O (centres undefined),13.1%
6,CCCn1ncc(-c2ccnc(NC3CCSC3)n2)c1C (centres undefined),2.65%
7,CC(C)Nc1ccnc(N2Cc3cnc(C(C)(C)C)nc3C2)n1,8.33%
8,Cc1n[nH]c(C)c1CCC(=O)NCC1CCOc2ccccc2C1 (centres undefined),-45.6%
9,CNC(=O)c1n[nH]c2c1C(c1cccc3c1OC(C)(C)C3)CC(=O)N2 (centres undefined),0.0642%
10,CCC(Nc1cccc(OC)c1)C(=O)N(CCO)Cc1nccs1 (centres undefined),3.94%
11,O=c1[nH]c(-c2ccc(F)cc2)nc2c1CCNC2,-2.47%
12,O=C(c1ccc(=O)[nH]c1)N1CCC(Oc2cccc(C(F)(F)F)c2)CC1,2.26%
13,CC[C@@]1(O)CCN(c2ncc(Cl)cc2F)C[C@H]1O,2.38%
14,CC(=O)c1ccc(CN2CCCC23CCN(c2ccccn2)CC3)cc1,1.5%
15,COCCN(C)C[C@@H]1CN(C(=O)NC2CCCCC2)C[C@@H]1CO,3.41%
16,CSc1ncc(CNC(C)c2cnn(-c3ccc(F)cc3F)c2C)cn1 (centres undefined),2.77%
17,Cc1nc(C)n(CCNS(=O)(=O)NCc2ccccc2)n1,-11.4%
18,Cc1ccc(CN2CCN(Cc3ccncc3)CC2=O)cc1,-5.64%
19,COc1ccc(C(=O)N2CCOCC(CO)C2)cc1N1CCOCC1 (centres undefined),-14%
20,COCCCN1CCN(C(=O)C(c2cccc(F)c2)N(C)C)CC1 (centres undefined),-13.1%
21,O=C(c1nc2sccn2c1-c1ncc[nH]1)N1CCCCC1,7.52%
22,O=C(CN1CCOC1=O)N1CCc2nnc(Cc3ccccc3)n2CC1,-45.6%

row,SMILES,cytotoxicity at 10 µM
1,Cc1ccccc1C1CCCN1C(=O)CN1CC2(CCNCC2)OC1=O (centres undefined),-11.1%
2,CC(C)(C)n1cc(C2=CCN(CCc3ccccc3)CC2)cn1,14.3%
3,O=C(c1ccccn1)N1CCc2c(nc(N3CCCC3)[nH]c2=O)C1,-5.71%
4,C=Cn1ncc(CN2C[C@@H]3CCCN3C[C@@H]2Cc2ccccc2)c1C,-5.74%
5,Cc1ccccc1C1(C(=O)NCCN2CCCC(C)C2)CCOCC1 (centres undefined),-2.34%
6,COCCn1cc(NC(=O)NCC(c2cccc(F)c2)N(C)C)cn1 (centres undefined),-5.6%
7,Cc1cnn(CC2CN(Cc3nc(-c4ccsc4)no3)CCO2)c1 (centres undefined),-9.74%
8,Cc1cc(C)c(CNC(=O)c2ccc3c(c2)CCC3)c(=O)[nH]1,0.983%
9,CNS(=O)(=O)c1ccc(CNC(=O)Nc2cn[nH]c2)cc1,-8.75%
10,Cc1cnn(CCNCC(O)COc2cc(Cl)ccc2Cl)c1 (centres undefined),2.22%
11,Cn1ncc2c1CCCC2NCc1cccc2c1OCCCO2 (centres undefined),-9.86%
12,O=C(CCc1ccccc1F)NS(=O)(=O)c1ccc2c(c1)OCCO2,-18.6%
13,CC(C)c1nc(CN2CCOC(CNc3cccnn3)C2)cs1 (centres undefined),-2.93%
14,c1cc2n(n1)CC(CNCc1ccc(OC3CCCCC3)nc1)CN2 (centres undefined),-8.49%
15,Cc1nc(C)n(CC2CN(c3ccc(C#N)cn3)CCO2)n1 (centres undefined),-10.5%
16,CCc1nnsc1C(=O)NCCn1nc2ccccn2c1=O,-2.04%
17,Cc1nnc(NCc2ccccc2Cl)c(C#N)c1C,-5.06%
18,CC(NC(=O)NCCN1CCCCCC1=O)c1nncn1C (centres undefined),-7%
19,CC(Cn1cccn1)NC(=O)NCCc1cnn(C)c1 (centres undefined),-0.0611%
20,CCN1CCN(C2CCN(Cc3cc(C)on3)CC2)C1=O,-5.74%
21,COc1cccc(CNc2cnn(C)c(=O)c2Cl)c1,-8.78%
22,CCCN(Cc1ccccc1)Cn1nc(C)c2c(C)onc2c1=O,-9.98%

row,SMILES,cytotoxicity at 10 µM
1,COc1cc(C)nc(N2CCN(C(=O)c3ccc[nH]3)CC2)n1,-5.11%
2,COc1c(CNCC(c2cccc(F)c2)N(C)C)c(C(C)C)nn1C (centres undefined),-3.27%
3,COc1ccc(CCC2CCCCN2)cc1 (centres undefined),-9.83%
4,CC1(C)CC(N(Cc2ccncc2)Cc2cccnc2)CC(C)(C)N1,-14.6%
5,COc1ccc(CN(Cc2cncn2C)CC2CCCO2)c(OC)c1 (centres undefined),-4.48%
6,Cc1cc(C[C@@H]2COC[C@H]2NCc2ccccc2C(F)(F)F)on1,-6.15%
7,Cc1nnc(N2C[C@@H](OCCCn3cccn3)[C@H]3OCCC[C@H]32)s1,-8.19%
8,COCCC(=O)N1CCC2(CCN(Cc3cccc(F)c3)CC2)C1,-75.9%
9,Cc1n[nH]cc1CNC1CCN(c2ccc(F)cc2)CC1,-54%
10,COCCN1CCOCC12CCN(c1ccc(C#N)cc1)CC2,-2.51%
11,Cc1ccc(N2C[C@H]3OCC[C@H]3[C@H](C(=O)NCC3CC3)C2)nn1,-75.7%
12,Cc1nnc(N2CC[C@H]3C[C@H](C(=O)N4CCOCC4)O[C@H]3C2)s1,-0.671%
13,O=C(c1cc2c(s1)CCCC2)N1CCc2nc(C3CCCN3)ncc2C1 (centres undefined),-3.04%
14,c1ccc(COC[C@H]2CC[C@H]3[C@H](CCN3Cc3cccs3)O2)nc1,-85%
15,Fc1cccc(CN2C[C@@H]3COC[C@]3(COCc3ccncc3)C2)c1,-61.1%
16,CNC(=O)[C@H]1CO[C@H]2CCN(Cc3ccc4ccccc4n3)C[C@H]2C1,8.05%
17,Cc1nc(CN2C(=O)CC[C@@H]3[C@H]2CCN3C2CCOCC2)cs1,-147%
18,O=C1NC2(CCNCC2)CC1c1ccccc1 (centres undefined),-72.7%
19,CN(Cc1ccncc1)C1COC2(CCN(Cc3ccsc3)CC2)C1 (centres undefined),-91.8%
20,CNC(=O)c1cnc(C=Cc2cc(OC)c(O)c(OC)c2)s1,1.64%
21,CCN1C[C@@H]2C[C@H](C(=O)NCc3cccnc3)[C@H](C1)O2,2.01%
